Screens (PubChem BioAssay)
Most compounds without a hit are left out; they make up all but 2.3% or so of the library.
CHT allo act: CHT positive allosteric modulators, primary screen, cell-based, membrane potential dye, choline EC20. High affinity choline transporter 1 (Homo sapiens), Q9GZV3. CHT-expressing cells; stronger effect = higher value; LV-AA mutant CHT in HEK293 cells. AID 488977, 2010. B-score at 10 µM. 0.49% of 310,000 active;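 active means initial fluorescence not abnormally high and integrated response B-score, plate-corrected, over 3 SD above library mean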
GalR3 antagonist: GalR3 antagonists in HEK293 cells, primary screen, cell-based, fluorescence readout; Galanin receptor type 3 (Homo sapiens), O60755; HEK293 GalR3-CNG cAMP membrane potential fluorescence; galR3 body fused to GalR1 C-terminus; inhibition, % at 3 µM; 0.44% of 360,000 active;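 active means inhibition above the screen-wide average plus 3 SD, cut at about 13% in these data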;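 further: forskolin and galanin both at EC90 stimulate the cells; cAMP rise reported by CNG channel membrane potential dye signal; 0% = forskolin plus galanin with DMSO and 100% = forskolin alone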
Target sequence (O60755 1-299 limits assumed): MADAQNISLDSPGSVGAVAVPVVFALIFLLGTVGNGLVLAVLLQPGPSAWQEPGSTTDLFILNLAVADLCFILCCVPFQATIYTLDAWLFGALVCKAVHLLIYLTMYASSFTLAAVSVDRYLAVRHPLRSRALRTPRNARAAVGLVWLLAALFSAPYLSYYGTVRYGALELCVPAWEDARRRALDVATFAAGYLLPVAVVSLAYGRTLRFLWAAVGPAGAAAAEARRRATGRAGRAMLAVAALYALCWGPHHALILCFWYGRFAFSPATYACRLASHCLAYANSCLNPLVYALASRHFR
NR2E3 ag-1: NR2E3 agonists in two-hybrid cells, primary screen, cell-based, luminescence, CHO-S, Gal4-NCOR/VP16-NR2E3 | Photoreceptor-specific nuclear receptor (Homo sapiens), Q9Y5X4 | luciferase | inhibition of corepressor binding, % at 3.98 µM | 0.35% of 360,000 active | AID 602229, 2012;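 active means inhibition above the mean of all tested compounds plus 3 SD, cut at about 70% in these data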;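 further: 0% = DMSO with NR2E3 transfected cells and 100% = cells lacking NR2E3 construct; higher means lower luciferase signal from less NR2E3 corepressor binding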
Target sequence (Q9Y5X4 whole entry, looked up, the tested form may be a part): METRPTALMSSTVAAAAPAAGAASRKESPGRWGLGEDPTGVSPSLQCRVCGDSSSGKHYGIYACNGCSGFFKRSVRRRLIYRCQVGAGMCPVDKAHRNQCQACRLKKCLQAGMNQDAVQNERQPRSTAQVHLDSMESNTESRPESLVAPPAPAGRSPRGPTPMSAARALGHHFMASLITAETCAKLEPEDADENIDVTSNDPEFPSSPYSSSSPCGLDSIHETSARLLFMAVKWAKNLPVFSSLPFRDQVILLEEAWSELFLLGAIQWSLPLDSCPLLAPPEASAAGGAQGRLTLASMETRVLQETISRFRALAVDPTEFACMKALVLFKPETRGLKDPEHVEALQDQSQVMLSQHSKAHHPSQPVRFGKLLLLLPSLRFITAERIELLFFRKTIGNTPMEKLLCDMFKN
CHT block: inhibitors of human choline transporter CHT; High affinity choline transporter 1 (Homo sapiens), Q9GZV3; 0.86% of 310,000 active; B-score at 10 µM; CHT-expressing cells, membrane potential dye, choline response; stronger effect = lower value;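 active means B-score over 3 SD under the library average, and starting fluorescence ratio not unusually high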;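 further: choline stimulus applied at its EC90 after an EC20 pre-addition; B-score computed on integrated fluorescence ratio after choline addition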
NR2E3 ag-2: inhibitors of NR2E3-RetCOR corepressor binding, primary screen, NR2E3 agonist project, biochemical, TR-FRET, GST-NR2E3, biotin-RetCOR; Photoreceptor-specific nuclear receptor (Homo sapiens), Q9Y5X4; 1536-well; inhibition of corepressor binding, % at 4.78 µM; 0.12% of 320,000 active; AID 2300, 2010;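 active means percent inhibition above the cutoff of mean plus 3 SD of all tested compounds, set per screening campaign, cut at about 20% in these data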;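 further: 0% = DMSO wells and 100% = biotin wells as full block of FRET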
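System: GST-NR2E3 and biotin-RetCOR proteins; probe or stimulus: 7 nM biotin-RetCOR; doses: compound at 4.8 µM, single dose; schedule: Compound–protein incubation for 5 h at 4 °C; detection: time-resolved FRET; read-out: percent inhibition; controls: biotin wells as high control, 0.6% DMSO wells as low control; format: 1536-well plates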
COUP-TFII inh: NR2F2 transcriptional activity inhibitors, primary screen, cell-based, luciferase reporter, HEK293T, luminescence | COUP transcription factor 2 (Homo sapiens), P24468 | HEK293T NGFI-A luciferase reporter | inhibition, % at 8.6 µM | 0.7% of 370,000 active;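 active means inhibition above a per-plate cutoff, mean inhibition of test wells between control levels plus 3 SD, cut at about 38% in these data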;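 further: cells cotransfected with COUP-TFII expression vector driving the NGFI-A reporter; 0% = median of COUP-TF2 test wells and 100% = reporter-only cells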
NR2E3 ag conf: NR2E3 agonist confirmation in cells, cell-based, luminescence, CHO-S two-hybrid. shares compounds with NR2E3 ag-1. CHO-S mammalian two-hybrid NR2E3-NCOR, luciferase luminescence. inhibition, % at 3.98 µM. 51% of 2,300 active. AID 624378, 2012;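 active means average inhibition above a cutoff equal to the mean inhibition of all tested compounds plus one SD, cut at about 70% in these data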;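 further: 0% = DMSO in NR2E3 cells and 100% = DMSO in cells lacking NR2E3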
VP16 counter: GAL4-VP16 reporter modulators, confirmation, counter-screen for NR2E3 agonist project, cell-based, luminescence, CHO-S, high throughput. CHO-S GAL4-VP16 luciferase reporter. inhibition, % at 3.98 µM. 29% of 2,300 active. shares compounds with NR2E3 ag-1;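 active means mean inhibition above a cutoff equal to the average over all tested compounds plus one standard deviation, cut at about 70% in these data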;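 further: luciferase from a UAS reporter driven by GAL4-VP16 transactivation; 0% = DMSO with VP16-transfected cells and 100% = DMSO with cells lacking VP16; higher means less reporter light so more repression of VP16 activity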
Active calls of the source: *; i = inactive; . = no result shown.

SMILES	CHT allo act	GalR3 antagonist	NR2E3 ag-1	CHT block	NR2E3 ag-2	COUP-TFII inh	NR2E3 ag conf	VP16 counter
O=C(c1ccc(O)c(Br)c1)c1cc(Br)ccc1O	.	3.8	85.0*	.	.	3.1	96.2*	74.2*
O=C(Nc1ccc(Cl)cc1Cl)O[C@@H]1CC[C@@]23CCCN2C(=O)CCC[C@H]3C1	.	.	.	.	.	-12.3	.	.
c1ccc2c(c1)CCCN2Cc1nnnn1CC1CCCO1 (stereo not given)	i	-0.3	1.5	i	0.5	-19.6	.	.
CCCC/C=C1/[C@H](CC)N(C)C2=N[C@@H](c3ccccc3)CC(=O)N21	.	.	.	.	.	-9.2	.	.
OC(c1cccc(OCc2ccccc2)c1)c1nnc(-c2ccccc2)o1 (stereo not given)	i	-5.5	87.3*	i	2.1	-11.2	91.7*	75.5*
C[C@@H]1CCN(C2CC2)S(=O)(=O)c2ccc(N3CCC[C@H]3CO)cc2O1	.	.	.	.	.	-13.5	.	.
Clc1cccc(Nc2ncnc3ccc(Br)cc23)c1	i	-9.4	-27.5	i	14.3	25.2	.	.
Cc1cc(C)n2nc(SCC(=O)c3cc(C)n(-c4cc(C)on4)c3C)nc2n1	i	-1.6	91.7*	i	2.1	24.9	93.9*	81.4*
CC(O)(c1ccncc1)c1nc(-c2cccc(C(F)(F)F)c2)cs1 (stereo not given)	.	-6.8	84.7*	.	.	16.3	93.2*	74.3*
CCOc1ccc(Cl)cc1S(=O)(=O)N1CCCC1	i	-6.9	12.6	i	-0.4	0.0	.	.
CC(=O)c1ccc(OCc2cc(C(=O)N3CCC(c4ccncc4)CC3)no2)cc1	i	-3.7	89.9*	i	-4.3	15.1	71.4*	73.9*
Cc1nc2ccc(NS(=O)(=O)c3c(F)cc(F)cc3Br)cc2s1	.	-8.0	74.7*	.	1.7	-1.8	71.6*	61.6
COc1ccc(C(CCN2CCOCC2)c2c(OC)cc(OC)c3c(-c4ccccc4)cc(=O)oc23)cc1 (stereo not given)	.	-1.6	20.9	.	.	7.9	.	.
CC(C)CC(O)(CC(C)C)c1cn(C(=O)N(c2ccccc2)c2ccccc2)nn1	.	.	.	.	.	-1.6	.	.
Cc1ccnc2c1ccc1cccnc12	.	-4.2	74.3*	.	.	-3.2	17.3	-10.7
Nc1[nH]c(C(=O)c2ccccc2)c(-c2cccc3ccccc23)c1C(=O)c1c(-c2ccccc2)[nH]c2ccccc12	.	.	.	.	.	19.6	.	.
CCCCCOC(=O)c1[nH]c2c(c1C)C(=O)CC(c1ccco1)C2 (stereo not given)	i	.	51.6	i	7.5	.	-4.8	10.8
O=C1C[C@H](c2ccc3ccccc3c2)N=C2N1/C(=C\c1ccccc1)[C@@H](c1ccccc1C(F)(F)F)N2Cc1ccc2c(c1)OCO2	.	.	.	.	.	23.5	.	.
O=C(Nc1ccc([N+](=O)[O-])cc1)Nc1ccc(OC(F)F)c(Cl)c1	i	-6.7	97.7*	i	6.4	18.9	99.1*	94.4*
O=C(OC12CCCN(C1)/C(=C/c1cccc(Cl)c1)C2)c1ccc(F)cc1 (stereo not given)	.	.	.	.	.	-27.1	.	.
CSc1nc2ccc(S(=O)(=O)NC3CCCCC3)cc2s1	i	-3.6	49.5	i	4.7	10.7	21.4	30.3
S=c1nc2ccccc2c2nc(-c3ccccc3Br)[nH]n12	i	-8.2	78.3*	i	6.8	11.5	-9.3	-11.7
COP(=O)(OC)C(NC(=O)OCc1ccccc1)C(C)C (stereo not given)	.	.	.	.	.	-9.6	.	.
CC(Cl)=CCn1c(NCCc2ccccc2)nc2c1c(=O)n(C)c(=O)n2C	.	-4.3	48.1	.	.	11.8	91.0*	71.0*
O=C(Nc1ccc(OC(F)(F)F)cc1)Nc1c(-c2ccccc2)nc2ncccn12	.	.	.	.	.	13.3	.	.
SMILES	CHT allo act	GalR3 antagonist	NR2E3 ag-1	CHT block	NR2E3 ag-2	COUP-TFII inh	NR2E3 ag conf	VP16 counter
COc1ccc(C2=CSC3=NCCN23)cc1Cl	i	0.1	-13.3	i	-0.9	-4.9	.	.
O=c1c2cc3c(cc2[nH]c(=S)n1C1CCN(Cc2ccccc2)CC1)OCO3	i	-3.8	-5.5	i	0.7	5.5	.	.
CCOC(=O)[C@@]12CCCC3=C1N(CCC3)C(=O)[C@H]2CC(=O)NCC1CCCCC1	.	.	.	.	.	3.8	.	.
COc1cc2c(OC(C)=O)c3c(c(-c4ccc5c(c4)OCO5)c2cc1OC)C(=O)OC3	i	-6.5	81.0*	i	1.6	-4.1	98.4*	31.0
COC(=O)C1=C(CN2CCCc3ccccc32)NC(=O)NC1c1ccc(F)cc1 (stereo not given)	i	4.6	83.6*	i	1.8	95.9*	66.5	66.8
COc1ccc(NC(=O)CN(C)C(=O)c2ccc(N3CCCC3)c([N+](=O)[O-])c2)cc1	i	0.1	10.2	i	-4.3	-1.5	.	.
O=C(Nc1ccc(F)cc1)OCc1cn(Cc2cccc(F)c2F)nn1	.	.	.	.	.	2.1	.	.
Cc1ccc(N2C(=O)N(CC(=O)Nc3ccc(C)cc3C)C(=O)C2C)cc1 (stereo not given)	i	-6.3	-4.8	i	-1.0	-6.1	.	.
CCCN1CCN(C(=O)c2cc(COc3ccc4ncccc4c3)on2)CC1	i	-9.6	61.3	i	1.9	30.9	44.1	67.8
Cc1ccc2[nH]c3c(c2c1)CN(C(=O)CN1CCSCC1)CC3	.	-2.2	.	.	.	3.9	.	.
C/C=C(\C)C(=O)NCCN1C2=NC[C@@H](Cc3ccccc3)N2C[C@H]1Cc1ccc(O)cc1	i	-0.2	-18.8	i	-1.5	-0.7	.	.
CC(COc1ccc(C(F)(F)F)cc1)CN1CCC(C(O)(c2ccccc2)c2ccccc2)CC1 (stereo not given)	.	.	.	.	.	7.8	.	.
S=c1[nH]nc(-c2cc(-c3ccccc3)n[nH]2)n1/N=C/c1cccc2ccccc12	.	.	.	.	.	9.5	.	.
Cc1cc(C)nc(NC(=S)Nc2cccc(Cl)c2Cl)c1	i	-4.0	14.0	i	6.6	8.8	.	.
O=[N+]([O-])c1ccc(O)c(C2CCCCC2)c1	.	-2.4	99.0*	.	.	-1.6	99.1*	92.1*
Cn1c(=O)c(=O)n(C)c2cc(S(=O)(=O)N3CCN(c4ccccc4Cl)CC3)ccc21	.	.	.	.	.	-0.4	.	.
